From BindingDB's records for doi:10.1016/j.bmcl.2017.04.043 (Vanderbilt University Medical Center, 2017)

How the values were obtained:
[1] = target: T1, Muscarinic acetylcholine receptor M4 (Homo sapiens, UniProt P08173); experiment: (§1) Positive allosteric modulation of human M4 receptor expressed in CHO cells coexpressing Gqi5 assessed as increase in acetylcholine-induced calcium mobilization
T1 sequence (P08173 whole entry): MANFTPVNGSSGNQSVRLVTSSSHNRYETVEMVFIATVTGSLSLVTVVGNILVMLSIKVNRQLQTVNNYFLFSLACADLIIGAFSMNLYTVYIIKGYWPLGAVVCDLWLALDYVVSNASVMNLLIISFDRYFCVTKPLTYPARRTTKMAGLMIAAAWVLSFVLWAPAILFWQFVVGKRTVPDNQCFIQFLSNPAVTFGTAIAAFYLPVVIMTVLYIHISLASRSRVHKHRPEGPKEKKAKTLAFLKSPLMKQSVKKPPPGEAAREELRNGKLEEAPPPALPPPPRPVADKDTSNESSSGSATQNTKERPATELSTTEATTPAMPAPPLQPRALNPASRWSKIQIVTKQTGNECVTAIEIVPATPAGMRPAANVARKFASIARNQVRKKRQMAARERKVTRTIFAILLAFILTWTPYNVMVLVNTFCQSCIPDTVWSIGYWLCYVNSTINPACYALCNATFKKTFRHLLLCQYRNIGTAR
In short: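 Calcium mobilization in CHO cells expressing hM4 with Gqi5. Compound added in presence of a fixed EC20 concentration of acetylcholine. Values are means of three independent experiments, each run in triplicate.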

[2] = target: T2, Cytochrome P450 1A2 (Homo sapiens, UniProt P05177); experiment: ChEBML_1679936
T2 sequence (P05177 whole entry): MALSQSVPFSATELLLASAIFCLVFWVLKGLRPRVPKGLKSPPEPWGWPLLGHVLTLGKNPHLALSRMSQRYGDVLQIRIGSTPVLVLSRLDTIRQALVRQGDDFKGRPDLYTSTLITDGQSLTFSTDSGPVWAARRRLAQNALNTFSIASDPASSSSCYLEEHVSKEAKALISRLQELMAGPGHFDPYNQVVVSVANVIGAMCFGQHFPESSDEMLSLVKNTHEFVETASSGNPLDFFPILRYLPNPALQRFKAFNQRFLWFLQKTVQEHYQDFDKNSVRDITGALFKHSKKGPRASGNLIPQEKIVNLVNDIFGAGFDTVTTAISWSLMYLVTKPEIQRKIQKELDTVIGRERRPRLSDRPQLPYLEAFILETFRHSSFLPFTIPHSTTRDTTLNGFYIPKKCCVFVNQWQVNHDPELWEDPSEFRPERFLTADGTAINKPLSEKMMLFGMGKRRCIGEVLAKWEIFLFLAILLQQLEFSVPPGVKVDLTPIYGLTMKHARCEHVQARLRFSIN
Excerpt: Induction of CYP1A2 in cryopreserved human hepatocytes measured after 48 hrs

[3] = target: T1, Muscarinic acetylcholine receptor M4; experiment: ChEBML_1679899; excerpt: as §1

Row | Compound | EC50 [1] | EC50 [3] | other results
1 | Cc1nnc2sc(C(=O)NCc3ccc(-c4cnccn4)cc3)c(N)c2c1C | 100 nM | – | –
2 | Cc1nnc2sc(C(=O)NCc3ccc(-c4cccnc4F)cc3)c(N)c2c1C | – | – | EC50 [2]: > 50000 nM
3 | Cc1nnc2sc(C(=O)NCc3ccc(-c4ccncc4)cc3)c(N)c2c1C | 26.9 nM | – | –
4 | Cc1nnc2sc(C(=O)NCc3ccc(-c4ccnc(F)c4)cc3)c(N)c2c1C | 49 nM | – | –
5 | Cc1nnc2sc(C(=O)NCc3ccc(-c4cccnc4)cc3)c(N)c2c1C | – | 63.1 nM | –
6 | Cc1cc(-c2ccc(CNC(=O)c3sc4nnc(C)c(C)c4c3N)cc2)cnc1F | – | 776 nM | –
